Compounds with a hit are over-represented: about 2.2% of the library has one in this group of screens.
APP transl inh – APP translation inhibition. AID 1285. SH-SY5Y APP 5'UTR-luciferase reporter, luminescence. 190,000 compounds, 0.82% hits. inhibition, % at 2 µM;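 active = inhibition above a set limit, derived from the sample mean plus 3 SD, cut at about 45% in these data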
IEC-6 tox – counter-screen for KLF5 inhibitors: cytotoxicity in IEC-6 cells; IEC-6 cytotoxicity, luminescence viability; inhibition, % at 5 µM; 290,000 compounds, 0.78% hits; AID 1825;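 also: 0% = plate median of test compound wells and 100% = cytotoxic reference compound wells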
BaF3 parental – parental Ba/F3 viability inhibition as JAK2V617F counter-screen; CellTiter-Glo ATP luminescence; inhibition, % at 5.6 µM; 220,000 compounds, 1.1% hits;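 active = inhibition above a per-campaign cutoff, the mean inhibition of all tested compounds plus 3 SD, cut at about 27% in these data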;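 also: 0% = DMSO wells and 100% = JAK Inhibitor I control wells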
b-catenin transl – alters nuclear translocation of beta-catenin in HeLa cells; immunofluorescence imaging; nuclear translocation activity, % at 5 µM; 190,000 compounds, 0.3% hits;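 active = nuclear translocation activity above 50% at 5 µM, with a well cell count of 50 or more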;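 also: per-cell ratio of nuclear to cytoplasmic median beta-catenin stain intensity; plate controls were DMSO negative control for no effect and GSK-3 inhibitor IX positive control for full effect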
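Signal – beta-catenin immunofluorescence imaging with DAPI · Test system – human HeLa cell line · Dosing – 5 µM primary single dose, 0.1% DMSO, 0.02–20 µM confirmation series · Measure – % activation, nuclear-to-cytoplasmic median beta-catenin signal ratio per cell · Incubation – 24 h compound exposure at 37°C, 5% CO2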
MT stabilizer – stabilizes microtubules in HeLa cells. HeLa tubulin immunostaining HCS, 24 h; share of cells brighter than vehicle mean+2SD. 200,000 compounds, 0.83% hits. % tubulin-high responders, % at 10 µM;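 active = plate Z-score above 3 for both tubulin-high and condensed-nucleus cell shares, with cell loss under 80%, at 10 µM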;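 also: anti alpha tubulin signal scored within the nucleus-defined area of each cell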
Ba/F3 V617F tox – loss of viability in JAK2V617F-driven Ba/F3 cells. Ba/F3 EpoR-JAK2V617F viability, ATP luminescence. inhibition, % at 5.6 µM. 220,000 compounds, 1.1% hits;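 active = inhibition above the campaign mean plus 3 SD over all tested compounds, cut at about 24% in these data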;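 also: cytokine-independent growth of Ba/F3 cells driven by EpoR plus mutant JAK2; 0% = DMSO-treated cells and 100% = JAK inhibitor I control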
IEC-6 tox confirm – IEC-6 cytotoxicity, confirmation assay; shares compounds with IEC-6 tox; IEC-6 rat intestinal epithelial viability, luminescence; inhibition, % at 5 µM; 1,900 compounds, 63% hits;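 also: 0% = vehicle and 100% = reference cytotoxic drug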
The depositor's hits bear a star; · = no result given. Rule as the data show it, unless noted: active = inhibition above about 22%; inactive = the rest.

SMILES	APP transl inh	IEC-6 tox	BaF3 parental	b-catenin transl	MT stabilizer	Ba/F3 V617F tox	IEC-6 tox confirm
COc1cc2c(cc1OC)C(C)N(C(=O)c1cc(Cl)nc(Cl)c1)CC2 (centres undefined)	·	39*	·	·	·	·	12
Cc1c(C(=O)OCC(C)C)[nH]c2c1C(=O)CC(c1ccco1)C2 (centres undefined)	96*	81*	76*	183*	3	79*	57*
CN1/C(=C\C(=O)C(F)F)C(C)(C)c2ccccc21	5	-2	4	-1	2	-4	·
CSCCOC(=O)C1=C(C)NC(=O)NC1c1ccc2c(c1)OCO2 (centres undefined)	·	5	·	·	·	·	·
CN1CCN(C(=O)C23CC4CC(C2)CC(c2ccccc2)(C4)C3)CC1	5	4	8	-1	2	3	·
Cn1c(=O)c2cc(S(=O)(=O)Nc3ccc4c(c3)OCO4)ccc2n(C)c1=O	19	22*	16	·	3	6	21
Cc1ccc2oc(/N=C(\N)NC(=O)C3CC3)nc2c1	·	32*	29*	3	·	38*	31*
O=C(NCCc1ccc(Cl)cc1)c1cc(S(=O)(=O)N2CCCCC2)c[nH]1	·	0	·	·	·	·	·
COc1ccc([N+](=O)[O-])cc1N(CC(O)CN1C(=O)NC(C)(C)C1=O)S(=O)(=O)c1ccccc1 (centres undefined)	·	7	·	·	·	·	·
CCN(CC)CCOc1ccc2c(c1)C(=NO)c1cc(OCCN(CC)CC)ccc1-2	33	37*	19	0	3	18	21
COC(=O)c1[nH]c2c(c1C)C(=O)CC(c1ccccc1)C2 (centres undefined)	96*	87*	75*	56*	4	74*	64*
CCOc1ccccc1NC(=O)CC1Nc2ccccc2NC1=O (centres undefined)	-2	3	2	1	3	-2	·
Cc1ccc(C(=O)OCn2ncc(Cl)c(Cl)c2=O)cc1	92*	44*	56*	0	3	39*	56*
CCOC(=O)c1ccc(NC(=O)c2nc(SC)ncc2Cl)cc1	·	-5	·	·	·	·	·
COc1ccc2oc(=O)c(C(=O)N3CCN(C(=O)c4ccco4)CC3)cc2c1	·	-2	·	·	·	·	·
CCC(CC)NC(=O)c1cc([N+](=O)[O-])ccc1N1CCOCC1	-1	-4	4	0	5	-5	·
Cn1c(Cl)cnc1C1CC(=O)c2cc(Cl)ccc2O1 (centres undefined)	27	70*	50*	1	3	55*	9
Cc1nc2cc(-c3ccc(Cl)cc3)nn2c(C)c1CCC(=O)NC(C)c1ccc2c(c1)OCCO2 (centres undefined)	41	-5	7	-2	7	0	·
O=C(Nc1ccc2nc3n(c(=O)c2c1)CCCCC3)c1c(F)ccc([N+](=O)[O-])c1F	·	92*	·	·	·	·	32*
Cc1cccc2cc(/C=N/Nc3ccc(C(=O)O)cc3)c(Cl)nc12	·	27*	9	0	·	11	48*
CCCCN1C(=O)/C(=C/C=C2\Oc3ccccc3N2CC)SC1=S	-1	1	8	5	16	0	·
O=C1C(Cl)=C(NCCc2ccccc2)C(=O)N1CCc1ccccc1	-23	-1	1	-6	2	-3	·
COc1ccc(C(=O)N/N=C\c2ccc(OC)c(COc3ccccc3Br)c2)c(OC)c1	·	22*	·	·	·	·	9
CC(C)(C)C(=O)Cn1ncc(Br)c(Br)c1=O	94*	29*	-5	0	5	5	9
CN(Cc1ccccc1)C1=CC(=[N+]2CCCCC2)CC(C)(C)C1	·	34*	79*	2	·	98*	19
SMILES	APP transl inh	IEC-6 tox	BaF3 parental	b-catenin transl	MT stabilizer	Ba/F3 V617F tox	IEC-6 tox confirm
O=S(=O)(Nc1ccc2c(c1)OCCO2)c1ccc(F)cc1	·	-1	3	·	3	1	·
O=C(COc1ccccc1-c1ccccc1)NN=C1CCCC1	82*	53*	6	-1	3	3	-8
N#Cc1c(NC(=O)c2ccc([N+](=O)[O-])o2)sc2c1CCC2	·	39*	·	·	·	·	16
COc1ccccc1-c1nnc(Nc2nc3c(OC)cccc3s2)o1	87*	69*	76*	48	19	72*	73*
CCOc1cc(CNc2ccc3c(c2)OCCO3)cc(Br)c1OC	94*	82*	73*	143*	14	72*	61*
O=C(N/N=C/c1ccc2c(c1)OCO2)c1cc(-c2ccccc2Cl)nc2ccccc12	5	5	6	·	3	3	·
Cc1ccc(N/N=C(\Cc2nc3ccccc3[nH]2)c2ccccc2)cc1	92*	55*	19	107*	5	14	61*
Cc1ccc(S(=O)(=O)c2ccc([N+](=O)[O-])cn2)cc1	·	101*	·	·	·	·	13
COc1ccc(N(CC(=O)Nc2ccccc2OC)S(=O)(=O)c2ccc(NC(C)=O)cc2)cc1	·	38*	·	·	·	·	32*
O=C(CNC(=O)c1ccc2c(c1)OCO2)N/N=C/c1cccc([N+](=O)[O-])c1	1	1	1	-2	1	-1	·
O=[N+]([O-])C(/C=C(/Cl)[N+](=O)[O-])=C(N1CCCCC1)N1CCCCC1	·	-3	-4	-1	·	-3	·
Cc1[nH]c2ccccc2c1CCN(Cc1cccnc1)C(=S)Nc1ccc(F)cc1	-16	-5	24	0	1	18	·
COc1ccc(CN(C(=O)/C=C/C(=O)c2ccc(OC)cc2O)C(C(=O)NC2CCCCC2)c2ccncc2)cc1 (centres undefined)	25	-4	10	0	3	4	·
Cc1ccc(CSc2nnc([C@@H]3CCCN3C(=O)OC(C)(C)C)o2)cc1	·	0	1	1	·	3	·
Cn1cc(S(=O)(=O)NCc2ccc3c(c2)OCO3)c(C(F)(F)F)n1	·	0	·	·	·	·	·
Cc1cc(C)n2cc(COc3ccc4ccccc4c3)nc2n1	-146	7	0	·	5	-3	·
O=C(Nc1ccc(S(=O)(=O)N2CCCCCC2)cc1)c1[nH]ncc1[N+](=O)[O-]	·	29*	·	·	·	·	7
CC(=O)c1ccc(NC(=O)c2ccccc2-c2ccccc2C(=O)O)cc1	·	-2	·	·	·	·	·
Cc1nc2c(sc3nc4c(cc32)COC(C)(C)C4)c(=O)n1CC(=O)NCc1ccco1	-5	63*	79*	·	28*	76*	38*
C=CCN(C(=O)CN1CCCCC1)c1nc(-c2ccccc2)cs1	·	3	·	·	·	·	·
CCOC(=O)c1cc2c(ccn2C)n1CC(=O)N(Cc1ccccc1)c1ccccc1	-19	32*	6	-3	1	4	2
Cc1ccn2c(C(=O)CSc3ccccc3)c(C)nc2c1	4	23*	-2	-5	6	0	22
Clc1ccc(CN2C3=NCCN3c3ccccc32)cc1Cl	-3	0	5	2	3	4	·
CCOC(=O)C1CCN(CC(=O)c2ccc(O)c(C)c2O)CC1	·	-4	·	·	·	·	·
CN1/C(=C\C(=O)COC(=O)c2ccco2)C(C)(C)c2ccccc21	-30	5	4	-1	3	12	·
SMILES	APP transl inh	IEC-6 tox	BaF3 parental	b-catenin transl	MT stabilizer	Ba/F3 V617F tox	IEC-6 tox confirm
COc1cc(OC)cc(C(=O)Nc2ccc(N3CCN(C(=O)c4cccs4)CC3)cc2)c1	·	36*	·	·	·	·	31*
CCCCn1c(CN2CCN(c3cccc(Cl)c3)CC2)nc2c1c(=O)[nH]c(=O)n2C	85*	44*	38*	1	35*	48*	41*
COc1ccccc1/C=N/NC(=O)c1cc2c(OC)c(OC)ccc2[nH]1	·	47*	·	·	·	·	15
N#CC(C#N)=C(Nc1ccc(F)cc1)SCc1cccc(Br)c1	1	30*	13	-7	2	20	41*
Cc1cccc(N2CCN(C(=O)c3cc(S(=O)(=O)N4CCCC4)cn3C)CC2)c1C	·	52*	·	·	·	·	16
Fc1ccccc1NC(=S)N1CCOCC1	·	1	·	·	·	·	·
